One data set is filed under the species Rattus norvegicus. The data set can be described thus: Selectivity index, ratio of IC50 for BuChE in rat serum to IC50 for AChE in rat cortex homogenate. The format is tissue-based.
For data set [1], the target named is Amyloid-beta precursor protein (Homo sapiens) (UniProt P05067). Nature of the data set: Inhibition of amyloid beta (1 to 42) (unknown origin) self aggregation at 50 uM incubated at 37 degC for 24 hrs by dot immunoblot assay. In short, it runs like this:
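Aβ1-42 (2000 µM stock in 1% ammonium hydroxide) diluted in […], pH 6.6. Peptide 25 µM ± Cu(II) 25 µM ± compound 50 µM, incubated 37 °C for 24 h. Samples spotted on nitrocellulose, blocked in 5% milk, probed overnight at 4 °C with A11 (oligomers) or 6E10 (total Aβ), HRP secondary, densitometry. N = 4, mean ± SEM; EGCG control.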

Data set [2] concerns the target T1, Amine oxidase [flavin-containing] A (Homo sapiens, UniProt P21397).
T1 sequence (P21397 whole entry): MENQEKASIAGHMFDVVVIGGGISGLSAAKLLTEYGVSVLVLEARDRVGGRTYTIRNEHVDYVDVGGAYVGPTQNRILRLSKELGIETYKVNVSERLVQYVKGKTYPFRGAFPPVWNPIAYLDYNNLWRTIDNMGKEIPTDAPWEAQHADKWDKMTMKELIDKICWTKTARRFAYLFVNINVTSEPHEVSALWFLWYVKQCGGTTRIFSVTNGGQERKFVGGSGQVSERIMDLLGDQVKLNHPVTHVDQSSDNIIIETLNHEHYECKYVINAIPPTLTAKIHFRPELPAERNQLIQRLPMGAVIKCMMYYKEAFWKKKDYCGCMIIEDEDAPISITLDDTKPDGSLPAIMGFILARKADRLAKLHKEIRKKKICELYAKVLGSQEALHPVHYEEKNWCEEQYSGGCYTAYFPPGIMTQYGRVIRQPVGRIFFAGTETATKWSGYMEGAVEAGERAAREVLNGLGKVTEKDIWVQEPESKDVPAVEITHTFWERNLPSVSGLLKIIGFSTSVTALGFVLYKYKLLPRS
Nature of the data set: Inhibition of recombinant human MAOA at 50 uM using p-tyramine as substrate preincubated for 15 mins followed by substrate addition measured after 15 mins by Amplex red reagent based fluorescence assay. To be noted: 0.25 h. The essentials:
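Recombinant human MAO-A (12.5 µg/mL) or MAO-B (75 µg/mL) preincubated 15 min at 37 °C with compound (diluted from 10 mM DMSO stock in 50 mM KH2PO4, pH 7.4). Amplex Red working solution added: 2 mM p-tyramine (MAO-A) or benzylamine (MAO-B), 2 U/mL HRP. After 15 min at 37 °C, fluorescence read (ex 545/em 590), background from enzyme-free wells subtracted.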

In data set [3] the target is T2, Amine oxidase [flavin-containing] B (Homo sapiens, UniProt P27338).
T2 sequence (P27338 whole entry): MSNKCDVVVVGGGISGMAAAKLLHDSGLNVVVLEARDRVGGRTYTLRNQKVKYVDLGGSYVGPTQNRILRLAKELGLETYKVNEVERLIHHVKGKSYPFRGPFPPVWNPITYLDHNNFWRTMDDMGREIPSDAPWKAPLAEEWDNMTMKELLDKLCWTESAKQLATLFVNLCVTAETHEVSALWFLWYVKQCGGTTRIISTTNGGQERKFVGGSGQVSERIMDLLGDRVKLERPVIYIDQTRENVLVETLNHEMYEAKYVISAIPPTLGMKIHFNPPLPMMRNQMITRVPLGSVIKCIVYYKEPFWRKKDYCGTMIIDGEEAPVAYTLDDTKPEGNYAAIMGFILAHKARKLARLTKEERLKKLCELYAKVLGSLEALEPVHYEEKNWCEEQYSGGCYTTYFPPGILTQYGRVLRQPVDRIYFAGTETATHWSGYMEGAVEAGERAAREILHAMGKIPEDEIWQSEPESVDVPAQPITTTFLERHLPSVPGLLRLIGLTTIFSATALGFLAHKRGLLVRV

The target of another data set is Butyrylcholinesterase (Rattus norvegicus, UniProt Q9JKC1). The data set can be described thus: Inhibition of BuChE in rat serum using butyrylthiocholine iodide as substrate after 20 mins by Ellman's method.
Butyrylcholinesterase, sequence (Q9JKC1 whole entry): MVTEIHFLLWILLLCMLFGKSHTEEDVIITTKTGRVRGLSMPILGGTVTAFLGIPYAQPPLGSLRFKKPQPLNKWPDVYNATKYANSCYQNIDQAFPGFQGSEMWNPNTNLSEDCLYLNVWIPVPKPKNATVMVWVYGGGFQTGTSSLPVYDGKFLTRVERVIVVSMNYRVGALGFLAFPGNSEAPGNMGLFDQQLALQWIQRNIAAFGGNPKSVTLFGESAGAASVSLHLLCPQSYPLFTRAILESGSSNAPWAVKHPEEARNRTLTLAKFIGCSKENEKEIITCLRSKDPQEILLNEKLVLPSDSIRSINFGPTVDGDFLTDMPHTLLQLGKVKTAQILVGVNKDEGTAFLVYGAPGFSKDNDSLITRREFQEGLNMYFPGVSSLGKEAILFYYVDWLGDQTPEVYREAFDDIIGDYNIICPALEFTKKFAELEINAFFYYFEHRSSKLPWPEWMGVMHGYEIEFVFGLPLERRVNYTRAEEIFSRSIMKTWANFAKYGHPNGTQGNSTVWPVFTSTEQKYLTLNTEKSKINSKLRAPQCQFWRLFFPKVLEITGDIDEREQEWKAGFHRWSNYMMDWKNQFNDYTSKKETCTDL
Data set [4] in a line: Metal chelating activity assessed as compound-Fe3+ complex formation at 40 uM in presence of FeCl3 after 30 mins by UV-visible spectrophotometric analysis. The essentials:
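UV–vis spectra (200–500 nm) of compound at 40 µM final, alone or with CuCl2, FeSO4, FeCl3 or ZnCl2 (20 µM final), after 30 min in 20 mM HEPES, 150 mM NaCl, pH 7.4, at room temperature.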

For data set [5], the target named is Amyloid-beta precursor protein (Homo sapiens) (UniProt P05067). Nature of the data set: Inhibition of amyloid beta (1 to 42) peptide (unknown origin) self aggregation-induced cytotoxicity in E17 Sprague-Dawley rat primary cortical neurons assessed as neuroprotective activity by measuring increase in cell viability at 1 uM after 24 hrs by MTT assay. The essentials: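 Rat E17 primary cortical neurons after 9 days in culture. Aβ1-42 samples, prepared as for the dot blot (± Cu2+, ± compound), added to the cultures at 1 µM for 24 h. Viability by MTT, normalized to the vehicle group. EGCG and clioquinol as positive controls.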
Amyloid-beta precursor protein (Homo sapiens), sequence (P05067 whole entry): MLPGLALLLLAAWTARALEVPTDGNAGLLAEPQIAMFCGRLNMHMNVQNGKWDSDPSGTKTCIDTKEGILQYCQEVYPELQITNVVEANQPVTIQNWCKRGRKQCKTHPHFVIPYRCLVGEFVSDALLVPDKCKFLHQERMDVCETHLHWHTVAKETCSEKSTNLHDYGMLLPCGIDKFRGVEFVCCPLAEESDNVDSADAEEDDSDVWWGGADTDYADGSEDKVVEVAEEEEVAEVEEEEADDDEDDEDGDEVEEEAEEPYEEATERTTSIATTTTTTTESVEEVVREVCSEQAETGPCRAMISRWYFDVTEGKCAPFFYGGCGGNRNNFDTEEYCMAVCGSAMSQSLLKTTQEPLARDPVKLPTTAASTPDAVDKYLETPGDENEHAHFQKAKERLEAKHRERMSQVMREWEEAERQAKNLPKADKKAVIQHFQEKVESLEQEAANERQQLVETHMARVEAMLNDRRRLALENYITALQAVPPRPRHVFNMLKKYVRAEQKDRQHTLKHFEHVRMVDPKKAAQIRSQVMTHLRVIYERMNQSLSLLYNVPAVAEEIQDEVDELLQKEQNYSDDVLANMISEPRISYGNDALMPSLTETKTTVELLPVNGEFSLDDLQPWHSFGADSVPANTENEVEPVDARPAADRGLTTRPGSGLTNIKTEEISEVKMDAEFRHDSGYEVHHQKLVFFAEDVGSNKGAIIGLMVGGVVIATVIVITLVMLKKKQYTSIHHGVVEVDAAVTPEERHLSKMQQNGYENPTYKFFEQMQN

Data set [6] in a line: Antioxidant activity assessed as inhibition of Cu2+-mediated redox cycling induced hydroxyl radicals generation at 15 uM in presence of ascorbate by fluorescence assay. The essentials:
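Hydroxyl radicals from Cu(II) (5 µM) and ascorbate (150 µM), with deferoxamine 1 µM, in PBS (20 mM, 100 mM NaCl, pH 7.4, 0.1% methanol). Ligand at 15 µM, with EDTA as positive control. Conversion of coumarin-3-carboxylic acid (50 µM) to fluorescent 7-hydroxy-CCA followed at 37 °C (ex 395/em 450 nm). Run in triplicate.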

The next data set relates to Cortical neurone. Nature of the data set: Cytotoxicity against E17 Sprague-Dawley rat primary cortical neurons at 100 uM after 24 hrs by MTT assay. The format is cell-based. In short, it runs like this: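 Primary cortical neurons from E17 SD rat embryos, trypsin-dissociated and cultured 9 days in neurobasal/B27 on poly-L-lysine (3×10^4 cells/well). Treated at 10, 30 and 100 µM for 24 h, with donepezil as reference. MTT (5 mg/mL, 10 µL) for 4 h at 37 °C, absorbance 490 nm, viability as % of vehicle-treated cells; mean ± SEM.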

The structures appear in SMILES notation. Active and inactive are the calls of the source. The calls are words filed in the database; no cut-off is given here.

For `C#CCN(C)Cc1cn(-c2cc(NC(=S)NCC)ncn2)cn1`, the Ratio IC50 in the data set listed under Rattus norvegicus is over 123. In data set [1], the inhibition result was “inactive”. In addition, in data set [2], the inhibition at 50 µM amounted to 20.2%. Besides, the 50% inhibitory concentration (IC50) is 1430 nM in data set [3] and over 40000 nM against Butyrylcholinesterase. Moreover, the outcome in data set [4] and in [5] was inactive. Besides, the outcome in [6] was Active. Further, in the data set on Cortical neurone, the Activity result is listed as “Toxic”.

These data come from ChEMBL document CHEMBL4138195, “Discovery of novel propargylamine-modified 4-aminoalkyl imidazole substituted pyrimidinylthiourea derivatives as multifunctional agents for the treatment of Alzheimer's disease” (Eur J Med Chem, 2018).
